The values below come from PubChem BioAssay.

Assay [1] can be described thus: yeast TOR pathway RPL19A-GFP modulators, primary screen, cell-based, S. cerevisiae, multiplex flow cytometry (AID 1862; in the data active = percent of DMSO control GFP below about 86%;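 note: lower values mimic rapamycin by blocking the RPL19A rise seen in DMSO cells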). The settings on record: S. cerevisiae RPL19A-GFP strain, flow cytometry fluorescence, 3 h; at 10 µM; stronger effect = lower value. A general note: In flow cytometry, cells or beads pass a laser one at a time.
The nature of assay [2]: modulators of MEP2-GFP levels in yeast, primary screen, S. cerevisiae, multiplex flow cytometry (AID 1867;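 active = GFP response, as percent of the DMSO control, above the screen-wide mean plus 3 SD, about 139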;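 note: median GFP channel fluorescence of barcode-gated MEP2-GFP cells measured by flow cytometry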). The settings on record: S. cerevisiae MEP2-GFP strain, 3 h, at 10 µM, stronger effect = higher value, 100% means same as DMSO wells.
A short description of assay [3]: modulators of CIT2-GFP expression in yeast, primary screen, S. cerevisiae, GFP fusion, multiplex flow cytometry (AID 1870;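 active = percent response above a set limit, the screen-wide mean plus 3 SD, cut at about 130% in these data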;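 note: barcoded CIT2-GFP strain pooled with four other GFP strains with rapamycin as positive control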). The note with it: 3 h, at 10 µM, stronger effect = higher value.
Assay [4] can be described thus: modulators of LAP4-GFP expression in yeast, primary screen, S. cerevisiae, multiplex flow cytometry (AID 1873;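 active = GFP signal, as percent of the solvent control, above the screen mean plus 3 SD, about 149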). The note with it: 3 h, at 10 µM, stronger effect = higher value.
A short description of assay [5]: modulators of AGP1-GFP expression in yeast TOR pathway, primary screen, cell-based, multiplex flow cytometry, S. cerevisiae (AID 1887;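 active = GFP signal above the screen-wide mean plus 3 SD, that is over about 124.5% of the solvent control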;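 note: AGP1-GFP fusion strain of S. cerevisiae within a five-strain barcoded multiplex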). The note with it: 3 h, at 10 µM, stronger effect = higher value.
Assay [6] in a line: RPL19A-GFP modulators, yeast TOR pathway, confirmation, cell-based, S. cerevisiae, flow cytometry, cherry picks, mother/daughter gates (AID 2270;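 active = GFP response below 50% of the DMSO control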). The settings on record: S. cerevisiae RPL19A-GFP strain, 3 h, at 10 µM, stronger effect = lower value, 100 = same GFP as DMSO wells.
A short description of assay [7]: LAP4-GFP expression modulators in yeast, confirmation, cell-based, cherry picks, flow cytometry, mother/daughter gates (AID 2271;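 active = GFP response above 150% of the DMSO control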;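 note: ratio of sample to DMSO plate mean so 100% equals DMSO level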). The settings on record: S. cerevisiae LAP4-GFP strain, 3 h, at 10 µM, stronger effect = higher value, 100 means same as DMSO control. The procedure, abridged: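 Material – Alexa Fluor 633-labelled Saccharomyces cerevisiae GFP-fusion strain, single-plex · Incubation – compound exposure 3 h at 30 °C, end-over-end rotation · Measured by – GFP by flow cytometry · Measure – median GFP fluorescence as percent of plate-mean DMSO wells · Control set – positive rapamycin (400 ng/mL), negative DMSO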

Assay [8] in a line: modulators of MEP2-GFP levels in yeast, confirmation, S. cerevisiae, flow cytometry GFP, cherry picks (AID 2272;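 active = GFP response above 150% of the DMSO control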;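 note: ratio of well signal to plate DMSO mean so 100% equals DMSO level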). The note with it: S. cerevisiae MEP2-GFP strain, 3 h, at 10 µM, stronger effect = higher value.
The nature of assay [9]: modulators of CIT2-GFP expression in yeast, confirmation, S. cerevisiae, GFP fusion, cherry picks, mother/daughter gates (AID 2274;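 active = GFP response above 150% of the DMSO level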). The note with it: S. cerevisiae CIT2-GFP strain, flow cytometry, 3 h, at 10 µM, stronger effect = higher value.
Assay [10] is described as follows: inhibitors of CD8+ T cell-vesicle binding, pilot screen, LFA-1/ICAM-1 modulator project, MLPCN validation set, flow cytometry (AID 2523).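 For vesicle binding response: mean PE anti-B7-1 fluorescence of CD8+ cells relative to row control; 100% = QL9-loaded vesicles with DMSO vehicle in the same plate row.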 The settings on record: 2C mouse CD8+ T cells, at 7 µM, stronger effect = lower value; double positive events: measured here: CD8+/vesicle+ event percentage.
The mark [11] stands for this setting: measured here: daughter cell gate.
[12] abbreviates: measured here: mother cell gate.
[13] abbreviates: measured here: daughter cell gate response.
Setting [14] is: measured here: mother cell gate response.

Records with an inconclusive call do not appear. Calls of active or inactive are those of the source.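 Rule for the calls, unless noted: active = response below a set limit, under 55% cells CD8-positive and vesicle-bound, and CD8 cells' 90th-percentile brightness under 279; inactive = the rest.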

With `C[C@]12C[C@H](O)[C@H]3[C@@H](CCC4=CC(=O)CC[C@@]43C)[C@@H]1CC[C@@H]2C(=O)CO`, in assay [1], the percent of DMSO control GFP is 96.3% (inactive). Further, the GFP response vs DMSO is 110% (inactive) in [2]; 78.1% (inactive) in assay [4]; 98.2% (inactive) in assay [6]; 98.9% in assay [6] (setting [11]); 98.7% in assay [6] (setting [12]); 98.3% (inactive) in assay [8]. The percent response of DMSO control in assay [3] was 112% (inactive). The GFP response, % of DMSO was 101% (inactive) in assay [5], 105% (inactive) in [9], 105% in assay [9] (setting [11]) and 106% in [9] (setting [12]). The GFP response relative to DMSO in assay [7] is 94.1% (inactive); in [7] (setting [13]) it was 94.4%; in assay [7] (setting [14]), 94%. In addition, the double positive events in assay [10] stood at 70.2%. Moreover, the vesicle binding response in [10] was 222% (inactive).

On to `CS(=O)(=O)Nc1cccc(C(=O)CC2(O)C(=O)Nc3ccc(Br)cc32)c1` (configuration not stated), for which, in assay [1], the percent of DMSO control GFP was 85.9% (inactive). Moreover, the GFP response vs DMSO is 150% (active) in assay [2]; 139% (inactive) in assay [4]; 101% (inactive) in assay [6]; 92.4% in assay [6] (setting [11]); 96.2% in assay [6] (setting [12]); 99% (inactive) in assay [8]. For the same compound, the percent response of DMSO control in [3] was 142% (active). The GFP response, % of DMSO in assay [5] is 129% (active); in assay [9] it was 100% (inactive); in assay [9] (setting [11]), 90.2%; in assay [9] (setting [12]), 90.7%. Moreover, the figures for the GFP response relative to DMSO in assay [7], in assay [7] (setting [13]) and in assay [7] (setting [14]) were 98.2% (inactive), 95.9% and 96.2%, respectively. In [10], this compound came in with a double positive events of 57.6%. Besides, in assay [10], the vesicle binding response is 34.1% (inactive).

Regarding `O=c1cnn([C@@H]2O[C@H](CO)[C@@H](O)[C@H]2O)c(=O)[nH]1`, the percent of DMSO control GFP in assay [1] was 84.9% (active). The GFP response vs DMSO is 88.8% (inactive) in [2]; 129% (inactive) in [4]; 80.6% (inactive) in assay [6]; 81% in assay [6] (setting [11]); 81.6% in assay [6] (setting [12]); 93.3% (inactive) in assay [8]. In assay [3], the percent response of DMSO control was 80.8% (inactive). Also, the GFP response, % of DMSO in assay [5] is 98% (inactive); in [9] it was 77.7% (inactive); in assay [9] (setting [11]), 77.9%; in assay [9] (setting [12]), 74.6%. In addition, the GFP response relative to DMSO is 109% (inactive) in assay [7], 104% in [7] (setting [13]) and 109% in [7] (setting [14]). Also, the double positive events in assay [10] stood at 62.2%. Further, the vesicle binding response in assay [10] was 127% (inactive).

In the case of `O=C(O)CCNC(=O)c1ccccc1`, the percent of DMSO control GFP in assay [1] was 90% (inactive). For the same compound, the GFP response vs DMSO in assay [2] was 151% (active); in assay [4], 82% (inactive); in assay [6], 98.7% (inactive); in assay [6] (setting [11]), 97.5%; in [6] (setting [12]) it was 98.1%; in [8], 102% (inactive). The percent response of DMSO control in assay [3] is 101% (inactive). In addition, the GFP response, % of DMSO in assay [5] is 91% (inactive); in assay [9], 97.8% (inactive); in assay [9] (setting [11]), 98.3%; in assay [9] (setting [12]), 98%. The figures for the GFP response relative to DMSO in assay [7], in [7] (setting [13]) and in [7] (setting [14]) were 103% (inactive), 102% and 103%, respectively. In [10], the double positive events came out at 65.7%. Besides, in assay [10], the vesicle binding response was 186% (inactive).

For `COc1ccc(C(=O)NCC2OCCc3ccccc32)cc1` (configuration not stated), the percent of DMSO control GFP in [1] was 90% (inactive). For the same compound, the GFP response vs DMSO is 150% (active) in assay [2]; 107% (inactive) in [4]; 96.4% (inactive) in [6]; 97.1% in assay [6] (setting [11]); 97.2% in assay [6] (setting [12]); 102% (inactive) in assay [8]. In addition, in assay [3], the percent response of DMSO control was 120% (inactive). For the same compound, the GFP response, % of DMSO was 107% (inactive) in assay [5], 98.3% (inactive) in assay [9], 99.1% in [9] (setting [11]) and 97.3% in assay [9] (setting [12]). For the same compound, the GFP response relative to DMSO in [7] was 103% (inactive); in assay [7] (setting [13]) it was 102%; in [7] (setting [14]), 104%. Besides, in assay [10], the double positive events was found to be 64.3%. For the same compound, in assay [10], the vesicle binding response was 122% (inactive).

Consider `COc1cccc(/C=C/C(=O)c2c(O)cc(C)oc2=O)c1O`, for which, in [1], the percent of DMSO control GFP is 104% (inactive). For the same compound, the GFP response vs DMSO in [2] was 108% (inactive); in assay [4] it was 184% (active); in [6], 101% (inactive); in assay [6] (setting [11]), 104%; in assay [6] (setting [12]), 99.7%; in [8], 107% (inactive). The percent response of DMSO control in [3] is 82.5% (inactive). The GFP response, % of DMSO in assay [5] is 91.1% (inactive); in assay [9], 91.2% (inactive); in assay [9] (setting [11]) it was 99.1%; in [9] (setting [12]) it was 90.2%. In addition, the values for the GFP response relative to DMSO in assay [7], in assay [7] (setting [13]) and in [7] (setting [14]) were 165% (active), 155% and 175%, respectively. In addition, the double positive events in assay [10] amounted to 62.2%. The vesicle binding response in [10] was 259% (inactive).
